rRNA inh HTS: reduced GFP signal of wild-type E. coli, primary screen, bacterial rRNA inhibitor project, GFP/RFP fluorescence, OD600, single point; E. coli WT GFP vs humanized-ribosome RFP mutants, 24 h; hits give low values; DMSO median 0, no signal -100; GFP signal change (wild-type ribosome), % (concentration not given with the values); 1.6% of 350,000 active; AID 720706, 2013;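 active means significant combined selectivity score with lowered wild-type GFP, culture density cut under 30%, mutant RFP and density less affected; inactive means any of these conditions unmet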
PGC1a acetyl inh: inhibitors of PGC1a acetylation signal, primary screen, cell-based, U2OS, AlphaScreen, inhibitor mode. AlphaScreen anti-acetyl-lysine; with virally co-expressed GCN5 acetyltransferase. inhibition, % at 15.6 µM. 0.17% of 350,000 active. AID 651687, 2012;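 active means every replicate shows inhibition of at least 40%; inconclusive means mean inhibition at least 40% but some replicate below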;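 further: 0% = neutral control wells and 100% = positive control wells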
FGF22 binding: binders of human FGF22 protein, primary screen, FGF22 synaptogenesis inhibitor project, biophysical, thermal shift, single point; Fibroblast growth factor 22 (Homo sapiens), Q9HCT0; recombinant FGF22 thermal shift, SYPRO orange fluorescence; percent of sucrose octasulfate shift, DMSO zero; activity (Tm shift, normalised), % at 9.99 µM; 1.5% of 340,000 active; AID 651658, 2012;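 active means mean Tm shift, scaled 0 neutral to 100 positive control, at about 1.3% or above, every replicate too, limit read from the data; inconclusive means no clear call, values can overlap the other calls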
Target sequence (Q9HCT0 whole entry, looked up): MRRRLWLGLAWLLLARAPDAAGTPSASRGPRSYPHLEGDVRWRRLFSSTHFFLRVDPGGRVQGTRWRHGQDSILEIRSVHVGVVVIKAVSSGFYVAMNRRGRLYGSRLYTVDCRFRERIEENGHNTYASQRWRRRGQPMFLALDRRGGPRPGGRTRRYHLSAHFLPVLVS
Cneo AK release: Cryptococcus neoformans cell lysis inducers, primary screen, AK release luminescence, single concentration. lysis activity, % at 15 µM. C. neoformans lysis, adenylate kinase release luminescence, 4 h; normalised: neutral wells 0, clomiphene wells 100. 0.2% of 360,000 active;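 active means mean lysis activity across replicates of at least 80%, whatever share of replicates individually reach that level; inactive means mean lysis activity below 80%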
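Material: C. neoformans cells; Schedule: 4 h static compound exposure, 37 °C, read 1 h post-reagent; Measured by: adenylate kinase release luminescence; Read-out: signal increase indicating cell lysis; Controls: Clomiphene as positive lysis control.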
ERAP1 inh: human ERAP1 aminopeptidase inhibitors, primary screen, biochemical, single point, plate reader; Endoplasmic reticulum aminopeptidase 1 (Homo sapiens), Q9NZ08; recombinant ERAP1, Leu-AMC fluorescence, 60 min; inhibition, % at 10.7 µM; 0.15% of 340,000 active;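 active means mean replicate inhibition of at least 30%, or all replicates individually reaching that 30% level; inactive means mean below 30% and not every replicate reaching it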;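 further: 0% = neutral control wells and 100% = L-leucinethiol positive control wells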
Env fusion inh: inhibitors of HIV-1 Env-driven cell-cell fusion, primary screen, HeLa-JRFL effector, CEM21 target cells, luciferase | inhibition, % at 12.3 µM | 1.1% of 360,000 active;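 active means mean replicate inhibition score of at least 50 and every replicate individually at or above 50; inconclusive means only one of the two criteria met; inactive means mean below 50 and not all replicates reaching 50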;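 further: 0% = plate neutral controls and 100% = maraviroc near 300 nM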
* hit, by the source's call; ? = inconclusive; nt = no result shown; ! = repeats disagree. Only some compounds are listed: those with a hit (about 3.5% of all), similar ones and a draw of the others.

SMILES | rRNA inh HTS | PGC1a acetyl inh | FGF22 binding | Cneo AK release | ERAP1 inh | Env fusion inh
CCNC(=O)[C@H]1O[C@@H](n2cnc3c(N)ncnc32)[C@H](O)[C@@H]1O | nt | -1.7 | 0.2 | 1.1 | -1.6 | -1.5
O=C1NC(=O)C(=Cc2ccc(-c3ccc(F)cc3O)o2)C(=O)N1 | 20.9 | -13.9 | 43.4* | 0.9 | 7.3 | nt
C[C@]12CC[C@H](OS(=O)(=O)O)CC1=CC[C@@H]1[C@@H]2CC[C@]2(C)C(=O)CC[C@@H]12 | -7.6 | -5.1 | -0.1 | -0.4 | -4.3 | 6.0
C[C@]1(O)CCC2C3CC[C@H]4C[C@@H](OC(=O)CNC(=O)CN)CC[C@]4(C)C3CC[C@@]21C (some centres undefined) | -61.3 | 0.7 | 0.2 | 3.1 | 2.4 | -1.8
COC(=O)C(O)(c1ccc(N(C)C(=O)c2ccc(Cl)c(Cl)c2)cc1)C(F)(F)F (centres undefined) | nt | -5.8 | nt | -1.7 | nt | nt
O=C(NC1CN2CCC1CC2)c1cc(Cl)c([N+](=O)[O-])c2nc[nH]c12 (centres undefined) | nt | 10.0 | nt | 0.1 | nt | 7.4
Cc1ccc(S(=O)(=O)CC(C)(O)C(=O)Nc2cccc(C(F)(F)F)c2)cc1 (centres undefined) | nt | -12.8 | nt | 1.7 | nt | 67.7*
CC[C@H](C)[C@@H]1NC(=O)CNC(=O)c2csc(n2)[C@H](C(C)(C)O)OC(=O)C(C)(C)[C@H](CCCC(C)(Cl)Cl)OC(=O)c2csc1n2 | -1.7 | 59.7* | -0.5 | 278.8* | 0.4 | nt
CC12CCC3C(CC=C4CC5(CCC43C)OCCO5)C1CCC2=O (centres undefined) | nt | nt | 44.4* | -1.6 | 2.5 | -1.1
CC(C)C(=O)NC(Oc1ccccc1Cl)C(Cl)(Cl)Cl (centres undefined) | -13.9* | -2.2 | 0.2 | -0.3 | -1.0 | 3.5
C[C@H]1CC2C3CC=C4C[C@@H](O)CC[C@]4(C)C3CC[C@]2(C)[C@H]1O (some centres undefined) | -7.2 | 5.6 | -0.1 | 0.3 | 1.5 | nt
C[N+]1(C)CCC(OC(=O)C(c2ccccc2)c2ccccc2)CC1 | nt | -8.0 | -0.1 | -0.2 | 92.4* | -11.9
N#Cc1cn(C2OC(CO)C(O)C2O)c2ncnc(N)c12 (centres undefined) | 19.1 | -4.9 | 0.0 | nt | -0.6 | 84.8*
CCOc1ccccc1CN1CCCC(C(=O)c2cc(F)ccc2F)C1 (centres undefined) | -8.0 | -3.4 | -0.1 | -0.9 | 1.0 | -7.5
Brc1ccc(-[n+]2c(-c3ccccc3)cc(-c3ccccc3)cc2-c2ccccc2)cc1 | -57.8 | nt | 0.3 | 0.2 | nt | 24.3
CC(C)NC(=O)Cn1cc(C(=O)c2ccccc2F)c2ccccc21 | nt | -9.0 | nt | 0.2 | nt | 22.1
O=c1c2ccccc2nc(/C=C/c2ccccc2F)n1-c1ccccc1O | -23.9* | nt | 0.0 | -3.1 | 2.8 | -4.6
CCOc1ccccc1OCC(=O)Nc1ccc(Cl)cc1C(=O)c1ccccc1 | 9.9 | -3.4 | 0.2 | -1.6 | 0.1 | -31.9
COC1C(O)C(C)OC(OC2CCC3(C)C(CCC4C3C(O)CC3(C)C(C5=CC(=O)OC5)CCC43O)C2)C1O (centres undefined) | nt | 47.0 | 0.1 | nt | 0.3 | 86.2*
CC12CCC(O)CC1CCC1C2CCC2(C)C(C3=CC(=O)OC3)C(O)CC12O (centres undefined) | nt | -12.8 | 0.4 | nt | -3.4 | 73.6*
O=C(CCN1CCOCC1)Nc1ccc(Br)cc1C(=O)c1ccccc1 | 3.7 | 0.5 | 0.0 | -3.0 | 13.6 | 7.6
CN1C(=O)C2C[C@@]3(Br)c4ccccc4N(OOSc4ccccc4)[C@H]3N2C(=O)[C@@H]1Cc1ccccc1 (some centres undefined) | nt | -2.6 | nt | -1.1 | nt | 76.7*
NC1(C(=O)O)CCCc2ccc(N(CCCl)CCCl)cc21 (centres undefined) | -0.4 | 3.1 | 0.0 | -0.1 | 1.2 | nt

Screens deposited in PubChem by Broad Institute.
